# From PubChem
# Compounds with a hit are over-represented: about 2.3% of the library has one in this group of screens.
# NPY-Y1 antag – blocks the human neuropeptide Y Y1 receptor | AID 1040 | P25929 | inhibition, % at 3.6 µM | HEK293-CNG Y1 cells, membrane potential fluorescence; NPY at EC95, then isoproterenol | 200,000 tested, 1% active;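 active = inhibition above the campaign mean inhibition of all tested compounds plus 3 SD, cut at about 20% in these data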;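 also: 0% = DMSO wells given NPY plus isoproterenol and 100% = isoproterenol alone without NPY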
#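 Test system: HEK293 cells co-expressing NPY Y1 receptor and cyclic-nucleotide gated channel; Also added: NPY (25 nM), isoproterenol (1 µM), Ro 20-1724 (25 µM); Compound dosing: one concentration, 3.6 µM, in 0.4% DMSO; Timing: dye 3 h, compound 60 min room temperature, stimulation 45 min; Technique: Membrane-potential fluorescent dye readout.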
# NPY-Y2 antag – NPY-Y2 (human) receptor antagonism; P49146; NPY-Y2 expressing cells, antagonist mode; inhibition, % at 2.7 µM; 140,000 tested, 0.99% active; in the data active = inhibition above about 17%;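 also: 0% = vehicle with agonist challenge and 100% = reference antagonist with challenge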
# Target sequence (P49146 whole entry, looked up): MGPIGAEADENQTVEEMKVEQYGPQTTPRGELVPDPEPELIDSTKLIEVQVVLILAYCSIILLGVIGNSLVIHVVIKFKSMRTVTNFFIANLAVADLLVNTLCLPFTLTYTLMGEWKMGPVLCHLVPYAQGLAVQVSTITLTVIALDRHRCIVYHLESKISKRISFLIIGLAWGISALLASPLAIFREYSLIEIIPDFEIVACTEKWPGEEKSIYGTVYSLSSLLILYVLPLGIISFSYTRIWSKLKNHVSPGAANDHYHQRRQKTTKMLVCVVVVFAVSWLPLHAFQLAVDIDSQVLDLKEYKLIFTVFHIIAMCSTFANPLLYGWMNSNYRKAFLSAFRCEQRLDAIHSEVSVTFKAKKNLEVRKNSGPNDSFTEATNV
# NPY-Y2 PAM-ag – potentiates or activates human NPY-Y2 receptor. P49146. cells expressing NPY-Y2, potentiator/agonist read-out. activation, % at 3.6 µM. 220,000 tested, 0.45% active. AID 1359; in the data active = activation above about 27%;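 also: cells stimulated with NPY near EC25 plus isoproterenol at EC100; 0% = vehicle plus submaximal agonist and 100% = vehicle plus saturating agonist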
# Calpain2 inh – inhibitors of pig calpain II. purified calpain II, fluorogenic peptide substrate, 30 min. inhibition, % at 16 µM. 220,000 tested, 0.37% active;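 active = inhibition above about 50%, limit read from the data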
# NPY-Y1 PAM-ag – human NPY-Y1 potentiation or agonism, primary screen; P25929; activation, % at 3.6 µM; NPY-Y1 expressing cells, potentiator/agonist activation; AID 1304; 220,000 tested, 0.37% active; in the data active = activation above about 33%, passing the limit was not always enough;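 also: cells stimulated with NPY at EC10 then isoproterenol at EC100; 0% = low agonist plus stimulus and 100% = saturating agonist plus stimulus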
# TbHK1 inh – blocks Trypanosoma brucei hexokinase 1 activity; 220,000 tested, 0.11% active; recombinant TbHK1, G6PDH-coupled NADH A340; inhibition, % at 10 µM;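 active = inhibition of 50% or more in the single-dose primary screen; inactive = inhibition below 50%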
# NPY1 antag ctr – human NPY-Y1 antagonism in NPY-Y2 counter-screen; shares compounds with NPY-Y2 antag; cell-based NPY-Y1 antagonism counterscreen; inhibition, % at 3.6 µM; 710 tested, 19% active; AID 1256; in the data active = inhibition above about 20%;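 also: cells challenged with NPY then isoproterenol with cAMP sensed through a CNG channel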
# NPY2 antag conf – human NPY-Y2 antagonism, confirmation | shares compounds with NPY-Y2 antag | HEK293 NPY-Y2 CNG channel, membrane potential fluorescence | inhibition, % at 2.8 µM | 710 tested, 32% active;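 active = mean inhibition of triplicate wells above the hit cutoff set in the primary screen, cut at about 17% in these data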;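 also: 0% = DMSO with NPY challenge and 100% = BIIE0246 high control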
# * hit, by the source's call; nt = not tested or not shown; ! = repeats disagree.
SMILES,NPY-Y1 antag,NPY-Y2 antag,NPY-Y2 PAM-ag,Calpain2 inh,NPY-Y1 PAM-ag,TbHK1 inh,NPY1 antag ctr,NPY2 antag conf
COc1cccc(-c2cc(C(=O)N3CCCc4ccccc43)no2)c1,17.1,19.4*,0.5,-11.4,-25.4,0.6,17.1,9.3
Cc1ccc(S(=O)(=O)N(C)CC(=O)Nc2nc3ccccc3s2)cc1,-3.2,3.1,11.6,36.9,-25.8,3.9,nt,nt
Cc1ccc(CSc2nc3ccccc3c(=O)n2CCCC(=O)NCc2ccco2)cc1,0.7,-0.9,-15.8,5.0,11.8,5.0,nt,nt
CCCCn1c(-c2csc3c2CCC(C)C3)n[nH]c1=S (configuration not stated),5.3,7.1,-4.3,66.4*,-3.1,8.7,nt,nt
Cc1nc(N2CCC(C)CC2)c2oc3ccccc3c2n1,19.2,18.6*,-43.4,-8.0,-20.4,-8.6,15.9,36.5*
Cc1cccc(Nc2nc(NCc3ccco3)c3ccccc3n2)c1,5.0,26.6*,9.8,-16.6,-1.9,2.5,22.1*,20.0*
CCC(CC)NCC(O)COc1ccc(Br)cc1 (configuration not stated),2.8,nt,1.1,16.2,-13.0,13.0,nt,nt
Cc1ccc(OCC(=O)NC(=S)Nc2ccc(Br)cn2)cc1C,-6.0,nt,-14.7,-11.8,-9.6,-7.4,nt,nt
COC(=O)c1sc(N)c(C(=O)OC)c1CSc1nc2sc3c(c2c(=O)n1C)CCC3,-6.9,-0.7,-0.2,-36.5,-13.6,-2.3,nt,nt
CN(C)S(=O)(=O)Nc1ccccc1F,5.9,nt,5.8,10.4,5.8,-1.0,nt,nt
N=c1n(Cc2ccccc2)c2ccccc2n1Cc1ccccc1,16.6,23.1*,29.8,-14.1,-1.3,12.7,13.4,12.8
O=C(c1ccco1)N(CCCN1CCOCC1)c1nc(-c2ccc(F)cc2)cs1,9.4,19.0*,-15.5,-36.7,-30.3,-22.7,15.7,12.9
CCCc1c(NC(=O)Nc2ccc(Cl)cc2Cl)cnn1-c1ccccc1,nt,nt,-1.7,10.0,-9.8,1.4,nt,nt
O=C(NC1CCCCC1)C(c1cccnc1)N(CCc1ccccc1)C(=O)Cc1cccs1 (configuration not stated),5.4,22.5*,-0.7,11.1,-23.7,20.7,18.8,12.2
CC(C)(C)NC(=S)NC(C)(C)C,nt,nt,-2.9,-16.0,12.0,-7.2,nt,nt
Cc1cccc(NC(=S)NNC(=S)NCc2ccccc2)c1,10.2,29.1*,-7.4,0.8,18.7,-3.0,16.8,22.3*
O=C(c1ccco1)N(CCC(c1ccccc1)c1ccco1)Cc1ccccc1 (configuration not stated),15.5,18.4*,1.9,15.0,3.4,22.1,4.4,6.8
CC(NCC(O)COC1CCC(C(C)(C)C)CC1)c1ccccc1 (configuration not stated),17.6,nt,-22.9,18.2,-30.8,12.5,nt,nt
Cc1ccc(-c2nc(C3CCN(S(=O)(=O)c4ccc(C(F)(F)F)cc4)CC3)no2)cc1,0.5,5.1,-16.5,23.7,1.1,0.8,nt,nt
COc1ccc(S(N)(=O)=O)cc1C(=O)NCCCN1CCN(c2ccc(C)cc2)CC1,-4.3,0.3,-20.0,-34.3,25.3,10.0,nt,nt
COc1ccccc1CCNC(=O)Cc1cccs1,nt,nt,-9.5,19.3,-13.0,-1.7,nt,nt
COC(=O)c1ccc(CSc2nc3sc4c(c3c(=O)n2C)CCCC4)o1,1.1,18.5*,7.5,14.2,3.9,-5.8,17.1,18.9*
Cc1ccc(-n2ncc(C(=O)Nc3cc(Cl)ccc3Cl)c2C2CCNCC2)cc1,10.3,nt,-2.8,15.3,-5.4,6.0,nt,nt
COc1ccc(Nc2nc(N3CCCC3)c3ccccc3n2)cc1,14.1,32.2*,4.3,-47.8,-24.1,-4.4,24.4*,33.8*
CCC(C)(C)n1nnnc1C(c1ccccc1)N1CCN(C2CCCC2)CC1 (configuration not stated),8.2,19.8*,8.1,-7.1,-19.3,11.6,5.2,11.7
SMILES,NPY-Y1 antag,NPY-Y2 antag,NPY-Y2 PAM-ag,Calpain2 inh,NPY-Y1 PAM-ag,TbHK1 inh,NPY1 antag ctr,NPY2 antag conf
C=CCn1c(SCC(=O)N2CCc3ccccc3C2)nc2sc(C)c(C)c2c1=O,7.1,19.1*,-4.0,17.5,-12.1,-4.0,10.4,9.0
COc1ccc(C(CC(=O)O)NC(=O)COc2cc(C)ccc2C)cc1OC (configuration not stated),-1.4,nt,-1.3,-28.6,-11.5,-3.7,nt,nt
CC1=C(C(=O)OCc2ccc3c(c2)OCO3)C(c2ccc(F)cc2)NC(=O)N1 (configuration not stated),8.2,24.2*,-0.5,-6.1,-1.3,-2.2,6.5,11.0
Cc1ccc(S(=O)(=O)c2cc3ccccc3nc2N)cc1,1.9,nt,-12.9,-405.4,-2.3,2.2,nt,nt
COc1ccccc1NC(=O)COc1ccc(C(=O)NC2CCCc3ccccc32)cc1OC (configuration not stated),1.7,nt,-17.2,5.5,11.2,-4.5,nt,nt
C=CCn1c(SCc2c(C)noc2C)nc2cc(C(=O)O)ccc2c1=O,3.0,5.5,-0.4,-5.7,15.5,-1.1,nt,nt
Cc1cccc(OCC(O)Cn2c(=N)n(Cc3ccccc3)c3ccccc32)c1 (configuration not stated),nt,nt,-43.0,-0.4,-29.3,15.3,nt,nt
COc1cccc(C2=CC(c3ccc(OC)c(OC)c3OC)n3nnnc3N2)c1 (configuration not stated),10.8,0.3,-1.6,31.8,-16.0,-1.6,nt,nt
COc1ccc(C(C(=O)NC2CCCC2)N(C(=O)c2ccoc2C)c2ccc(C)cc2)cc1 (configuration not stated),19.7,18.6*,-19.1,12.5,-16.6,0.2,6.5,3.6
CCN(CC)c1ccc(N=Cc2cc(Br)ccc2O)cc1,-1.8,nt,3.5,-26.4,7.5,-21.1,nt,nt
CCCNC(=O)COC(=O)/C=C/c1ccc2c(c1)OCO2,8.6,23.6*,-12.2,-56.4,-14.9,-30.3,11.1,7.3
CN(C(=O)c1ccc2c(c1)OCO2)C1(C(=O)NC2CCCCC2)CCCCC1,17.4,14.1,5.0,18.5,11.6,37.4,nt,nt
CCOC(=O)N1CCN(C(=O)c2ccc(Cl)nc2)CC1,nt,nt,1.5,5.6,7.9,0.8,nt,nt
CCc1cccc(CC)c1NC(=O)COC(=O)c1ccccc1-c1nc2ccccc2s1,9.2,19.7*,14.5,10.9,-18.7,1.6,14.4,21.2*
CCCCn1c(SCC(=O)Nc2ccccc2C(F)(F)F)nc2ccsc2c1=O,12.0,28.8*,15.8,40.2,23.6,2.9,13.8,13.1
COc1ccc(/C=C/C(O)=C2/C(=O)N(C)C3(C)CC2c2ccccc2O3)cc1 (configuration not stated),10.9,21.2*,1.8,-72.9,-30.0,-31.6,15.7,11.3
C/C(=N/NC(=O)c1cccc(N2CCCC2=O)c1)c1ccncc1,4.5,nt,2.5,-26.9,0.9,0.0,nt,nt
CCOC(=O)CSc1ncc(OC)c(Sc2ccc(Cl)cc2)n1,14.0,21.3*,-18.7,18.0,-34.1,3.3,3.6,9.0
